According to ChEMBL document CHEMBL1121949, “Species- or isozyme-specific enzyme inhibitors. 8. Synthesis of disubstituted two-substrate condensation products as inhibitors of rat adenylate kinases” (J Med Chem, 1982):
“And” between values parts separate entries of the source, which are not always exact repeats. Equal entries are not always repeated.

What was measured:
[1] = target: T1, Adenylate kinase isoenzyme 1 (Rattus norvegicus, UniProt P39069); test: Inhibitory activity against rat Adenylate kinase M isoenzyme in the presence of ATP non competitive inhibition
T1 sequence (P39069 whole entry): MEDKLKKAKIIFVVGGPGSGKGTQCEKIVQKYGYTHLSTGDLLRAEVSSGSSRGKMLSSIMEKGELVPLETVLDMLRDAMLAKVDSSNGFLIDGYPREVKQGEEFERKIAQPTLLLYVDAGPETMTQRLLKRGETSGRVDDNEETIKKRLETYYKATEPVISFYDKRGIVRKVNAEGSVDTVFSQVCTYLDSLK
Method in brief: (§1)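 Rat adenylate kinase isozymes AK II or AK-M were used, with AMP or ATP as the varied substrate. Substrate and inhibitor constants (Ki) came from steady-state kinetics. ATP derivatives, and P1,P5-pentaphosphate derivatives with Ki above 0.10 mM, were added as 1:1 Mg complexes, made by adding MgSO4 to their stock solutions.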

[2] = target: T2, Adenylate kinase 2, mitochondrial (Rattus norvegicus, UniProt P29410); test: Inhibitory activity against rat adenylate kinase II was determined in the presence of ATP, non competitive inhibition; method in brief: as §1
[3] = target: T2, Adenylate kinase 2, mitochondrial; test: Inhibitory activity against rat adenylate kinase II was determined in the presence of ATP, competitive inhibition; method in brief: as §1
[4] = Relative potency inhibitory calculated as the ratio of AK-II/AK-M
[5] = Inhibitory potency against AK II was calculated using the equation KM(ATP) / Ki(ATP varied)
[6] = Inhibitory potency against AK M was calculated using the equation KM(ATP) / Ki(ATP varied)
[7] = target: T1, Adenylate kinase isoenzyme 1; test: Inhibitory activity against rat Adenylate kinase M isoenzyme in the presence of ATP competitive inhibition
[8] = target: T1, Adenylate kinase isoenzyme 1; test: Inhibitory activity against rat Adenylate kinase M isoenzyme in the presence of ATPnon competitive inhibition; method in brief: as §1
[9] = target: T2, Adenylate kinase 2, mitochondrial; test: Inhibitory activity against rat adenylate kinase II was determined in the presence of ATP, competitive inhibition
[10] = target: T2, Adenylate kinase 2, mitochondrial; test: Inhibitory activity against rat adenylate kinase II was determined in the presence of AMP, non competitive inhibition; method in brief: as §1
[11] = target: T1, Adenylate kinase isoenzyme 1; test: Inhibitory activity against rat Adenylate kinase M isoenzyme in the presence of ATP non competitive inhibition
[12] = target: T1, Adenylate kinase isoenzyme 1; test: Inhibitory activity against rat Adenylate kinase M isoenzyme in the presence of ATP; method in brief: as §1
[13] = Inhibitory activity against rat adenylate kinase M (AK-M)isoenzyme in the presence of ATP competitive inhibition; method in brief: as §1
[14] = Inhibitory activity against rat adenylate kinase M (AK-M)isoenzyme in the presence of AMP competitive inhibition; method in brief: as §1
[15] = target: T2, Adenylate kinase 2, mitochondrial; test: Inhibitory activity against rat adenylate kinase II was determined in the presence of ATP; method in brief: as §1
[16] = target: T2, Adenylate kinase 2, mitochondrial; test: Inhibitory activity against rat adenylate kinase II was determined in the presence of AMP, competitive and non competitive inhibition; method in brief: as §1
[17] = Inhibitory activity against rat adenylate kinase M (AK-M)isoenzyme in the presence of AMP non competitive; method in brief: as §1
[18] = Inhibitory activity against rat adenylate kinase M (AK-M)isoenzyme in the presence of ATP non competitive; method in brief: as §1
[19] = target: T2, Adenylate kinase 2, mitochondrial; test: Inhibitory activity against rat adenylate kinase II was determined in the presence of AMP, competitive inhibition; method in brief: as §1
[20] = target: T2, Adenylate kinase 2, mitochondrial; test: Inhibitory activity against rat adenylate kinase II was determined in the presence of AMP; method in brief: as §1
[21] = target: T1, Adenylate kinase isoenzyme 1; test: Inhibitory activity against rat Adenylate kinase M isoenzyme in the presence of AMP; method in brief: as §1

Nc1ncnc2c1ncn2[C@@H]1O[C@H](COP(=O)(O)OP(=O)(O)OP(=O)(O)O)[C@@H](O)[C@H]1O [ADENOSINE TRIPHOSPHATE]
Ki [1]: 570 µM
Ki [2]: 90 µM

CCC[C@H](OP(=O)(O)OP(=O)(O)OP(=O)(O)O)[C@H]1OC(n2cnc3c(N)ncnc32)[C@H](O)[C@@H]1O (stereo partly specified)
Ki [3]: 450 µM
Relative inhibitory potency [4]: 0.11
Inhibitory potency [5]: 0.2
Inhibitory potency [6]: 1.9
Ki [7]: 300 µM

CCC[C@@H](OP(=O)(O)OP(=O)(O)OP(=O)(O)O)[C@H]1OC(n2cnc3c(N)ncnc32)[C@H](O)[C@@H]1O (stereo partly specified)
Ki [8]: 4500 µM
Relative inhibitory potency [4]: > 2.4
Inhibitory potency [5]: 0.2
Inhibitory potency [6]: < 0.084
Ki [9]: 450 µM

Nc1ncnc2c1ncn2[C@@H]1O[C@H](CO)[C@@H](O)[C@H]1O [ADENOSINE]
Ki [10]: 92000 µM
Ki [2]: 87000 µM
Ki [11]: 82000 µM

CCSc1nc2c(N)ncnc2n1[C@@H]1O[C@H](COP(=O)(O)OP(=O)(O)OP(=O)(O)O)[C@@H](O)[C@H]1O
Ki [12]: 6100 µM

CCSc1nc2c(N)ncnc2n1C1O[C@H](COP(=O)(O)OP(=O)(O)OP(=O)(O)OP(=O)(O)OP(=O)(O)OC[C@H]2OC(n3cnc4c(N)ncnc43)[C@H](O)[C@@H]2O)[C@@H](O)[C@H]1O (stereo partly specified)
Relative inhibitory potency [4]: 5.9
Ki [13]: 3 µM
Inhibitory potency [5]: 1120
Inhibitory potency [6]: 190
Ki [14]: 3.5 µM
Ki [9]: 0.06 µM and 0.08 µM

C[C@@H](OP(=O)(O)OP(=O)(O)OP(=O)(O)O)[C@H]1OC(n2cnc3c(N)ncnc32)[C@H](O)[C@@H]1O (stereo partly specified)
Ki [15]: 2200 µM
Ki [12]: 1800 µM
Relative inhibitory potency [4]: 0.13

CCC[C@@H](OP(=O)(O)OP(=O)(O)OP(=O)(O)OP(=O)(O)OP(=O)(O)OC[C@H]1OC(n2c(SCC)nc3c(N)ncnc32)[C@H](O)[C@@H]1O)[C@H]1OC(n2cnc3c(N)ncnc32)[C@H](O)[C@@H]1O (stereo partly specified)
Ki [16]: 63 µM
Relative inhibitory potency [4]: 0.36
Ki [13]: 120 µM
Inhibitory potency [5]: 1.7
Inhibitory potency [6]: 4.8
Ki [14]: 160 µM
Ki [9]: 52 µM

CCSc1nc2c(N)ncnc2n1C1O[C@H](COP(=O)(O)OP(=O)(O)OP(=O)(O)OP(=O)(O)OP(=O)(O)OC[C@H]2OC(n3c(SCC)nc4c(N)ncnc43)[C@H](O)[C@@H]2O)[C@@H](O)[C@H]1O (stereo partly specified)
Relative inhibitory potency [4]: > 22
Ki [17]: 900 µM
Ki [18]: 600 µM
Inhibitory potency [5]: 14
Inhibitory potency [6]: < 0.63
Ki [9]: 10 µM and 6.4 µM

CCSc1nc2c(N)ncnc2n1C1O[C@H](COP(=O)(O)OP(=O)(O)OP(=O)(O)OP(=O)(O)OP(=O)(O)O[C@H](C)[C@H]2OC(n3cnc4c(N)ncnc43)[C@H](O)[C@@H]2O)[C@@H](O)[C@H]1O (stereo partly specified)
Relative inhibitory potency [4]: 3.3
Ki [13]: 31 µM
Inhibitory potency [5]: 60
Inhibitory potency [6]: 18.4
Ki [14]: 31 µM
Ki [10]: 2.8 µM
Ki [9]: 1.5 µM

Nc1ncnc2c1ncn2C1O[C@H](CCP(=O)(O)OP(=O)(O)OP(=O)(O)O)[C@@H](O)[C@H]1O (stereo partly specified)
Ki [19]: 540 µM
Ki [1]: 4000 µM
Relative inhibitory potency [4]: > 1.8
Inhibitory potency [5]: 0.17
Inhibitory potency [6]: < 0.095

Nc1ncnc2c1ncn2[C@@H]1O[C@H](COP(=O)(O)O)[C@@H](O)[C@H]1O [ADENOSINE PHOSPHATE]
Ki [20]: 80 µM
Km [21]: 580 µM

C[C@H](OP(=O)(O)OP(=O)(O)OP(=O)(O)O)[C@H]1OC(n2cnc3c(N)ncnc32)[C@H](O)[C@@H]1O (stereo partly specified)
Ki [3]: 2000 µM
Ki [1]: 1800 µM
Inhibitory potency [5]: 0.045
Inhibitory potency [6]: < 0.21
